# ChEMBL document CHEMBL1135862, “Bioactive 4-substituted-6-methyl-2-pyrones with promising cytotoxicity against A2780 and K562 cell lines” (Bioorg Med Chem Lett, 2002)
# What was measured:
# A2780 = assay: Inhibitory concentration in vitro for cytotoxic activity against A 2780 human ovarian carcinoma cells; format: functional, cell-based
# In short: (§1)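 MTT assay in 96-well plates, seeding 400–1000 cells/well. Cells recover 24 h, then drug in medium is added, three wells per dose. Incubate 5 days at 37 °C in 5% CO₂. Add MTT (3 mg/mL) for 3 h, dissolve formazan in DMSO, read at 540 nm minus 620 nm. Percent growth inhibition per dose comes from duplicate experiments, reported as mean and SD; IC50 is derived from these.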
# Escherichia coli [1] = assay: Antimicrobial activity against Escherichia coli after 96h incubation; format: functional
# In short: (§2)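 Agar diffusion on cellulose disks loaded with 200 µg compound each. Bacteria read after 96 h, yeasts after 48 h. Activity is recorded as the radius in mm, or percent, of the inhibition zone. Squalestatin S1 (200 µg/disk) served as control in the yeast assay.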
# Candida albicans [2] = assay: Antimicrobial activity against Candida albicans after 48 hr incubation; format: functional; in short: as §2
# K562 = assay: Inhibitory concentration in vitro for cytotoxic activity against K 562 human chronic myelogenous leukemia cells; format: functional, cell-based; in short: as §1
# Escherichia coli [3] = assay: Antimicrobial activity against the Escherichia coli after 96 hr incubation; format: functional; design: concentration or dose not given beside the values; in short: as §2
# [4] = tested on: Schizosaccharomyces pombe; assay: The compound was evaluated for antimicrobial activity against Schizosaccharomyces pombe after 48 hr incubation; format: functional; in short: as §2
# Saccharomyces cerevisiae [5] = assay: Antimicrobial activity against Saccharomyces cerevisiae after 48 hr incubation; format: functional; in short: as §2
# Staphylococcus aureus [6] = assay: Antimicrobial activity against Staphylococcus aureus after 96h incubation; format: functional; in short: as §2
# Bacillus subtilis [7] = assay: Antimicrobial activity against Bacillus subtilis after 96h incubation; format: functional; in short: as §2
# Bacillus subtilis [8] = assay: Antimicrobial activity against Bacillus subtilis after 96 hr incubation; format: functional; design: concentration or dose not given beside the values; in short: as §2
# Candida albicans [9] = assay: Anti fungal activity against Candida albicans after 48 hr incubation; format: functional; design: concentration or dose not given beside the values; in short: as §2
# [10] = tested on: Schizosaccharomyces pombe; assay: Antimicrobial activity against Schizosaccharomyces pombe after 48 hr incubation; format: functional; in short: as §2
# Saccharomyces cerevisiae [11] = assay: Compound was evaluated for anti fungal activity against Saccharomyces cerevisiae after 48 hr incubation; format: functional; in short: as §2
# Staphylococcus aureus [12] = assay: The compound was evaluated for anti microbial activity against Staphylococcus aureus after 96 hr incubation; format: functional; design: concentration or dose not given beside the values; in short: as §2
SMILES,IC50 (A2780) [µM],Inhibition (Escherichia coli [1]) [mm],Inhibition (Candida albicans [2]) [mm],IC50 (K562) [µM],Inhibition (Escherichia coli [3]) [%],Inhibition [4],Inhibition (Saccharomyces cerevisiae [5]) [mm],Inhibition (Staphylococcus aureus [6]) [mm],Inhibition (Bacillus subtilis [7]) [mm],Inhibition (Bacillus subtilis [8]) [%],Inhibition (Candida albicans [9]) [%],Inhibition [10] [mm],Inhibition (Saccharomyces cerevisiae [11]) [%],Inhibition (Staphylococcus aureus [12]) [%]
CCc1cc(C)oc(=O)c1,> 50,21,0,> 50,23.8,0 radii mm-1,0,0,0,,,,,
CCCCCCCc1cc(C)oc(=O)c1,41.8,17,16,28.7,19.3,34.1%,5,14,16,18.2,18.2,30,5.7,15.9
